Laboratory results reported in ChEMBL document CHEMBL4706684, “Discovering High Potent Hsp90 Inhibitors as Antinasopharyngeal Carcinoma Agents through Fragment Assembling Approach” (J Med Chem, 2021).
Calls of active or inactive are those of the source. The calls are words filed in the database; no cut-off is given here.

How the values were obtained:
[1] = target: T1, Heat shock protein HSP 90-beta (Homo sapiens, UniProt P08238); experiment: Inhibition of HSP90-beta (unknown origin) expressed in Escherichia coli BL21 assessed as reduction in ATPase activity in presence of PEP, NADH and ATP by pyruvate kinase/lactic dehydrogenase based coupled enzyme assay
T1 sequence (P08238 whole entry): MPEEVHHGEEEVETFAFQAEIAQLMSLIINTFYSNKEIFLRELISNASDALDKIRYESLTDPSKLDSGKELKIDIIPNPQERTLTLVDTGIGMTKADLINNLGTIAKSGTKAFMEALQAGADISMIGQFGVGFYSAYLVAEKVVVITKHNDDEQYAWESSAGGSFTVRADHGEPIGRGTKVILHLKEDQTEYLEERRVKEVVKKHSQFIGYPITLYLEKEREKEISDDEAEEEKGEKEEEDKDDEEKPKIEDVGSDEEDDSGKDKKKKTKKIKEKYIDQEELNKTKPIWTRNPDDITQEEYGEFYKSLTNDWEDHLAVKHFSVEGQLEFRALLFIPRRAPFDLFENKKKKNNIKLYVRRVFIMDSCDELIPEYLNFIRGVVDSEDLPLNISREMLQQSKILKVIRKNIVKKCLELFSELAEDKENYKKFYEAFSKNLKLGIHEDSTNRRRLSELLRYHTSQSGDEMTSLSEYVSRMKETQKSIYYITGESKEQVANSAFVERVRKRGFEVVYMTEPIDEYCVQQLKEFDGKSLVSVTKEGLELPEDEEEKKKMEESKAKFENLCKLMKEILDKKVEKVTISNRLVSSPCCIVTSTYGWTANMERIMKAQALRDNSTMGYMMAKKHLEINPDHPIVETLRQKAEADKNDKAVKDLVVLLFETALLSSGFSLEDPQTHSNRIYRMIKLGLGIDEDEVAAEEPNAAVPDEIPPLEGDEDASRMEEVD

CNE-2 = experiment: Cytotoxicity in human CNE-2 cells assessed as reduction in cell viability incubated for 48 hrs by MTT assay; format: cell-based; conditions: CNE-2, 48 h
In short: (§1)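 Cells were seeded at 3 × 10³ cells per well and grown for 24 h at 37 °C in 5% CO₂. CNE2 was grown in RPMI 1640 and HeLa and HepG2 in DMEM, each with 10% FBS and 1% penicillin/streptomycin. Cells were exposed to 0−20 μM inhibitor for 48 h, with a DMSO solvent control. MTT (0.5 mg/mL) was then added for 3 h.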

[2] = target: T2, Heat shock protein HSP 90-alpha (Homo sapiens, UniProt P07900); experiment: Inhibition of HSP90-alpha (unknown origin) expressed in Escherichia coli BL21 assessed as reduction in ATPase activity in presence of PEP, NADH and ATP by pyruvate kinase/lactic dehydrogenase based coupled enzyme assay
[3] = target: T2, Heat shock protein HSP 90-alpha; experiment: Binding affinity to HSP90-alpha (unknown origin) expressed in Escherichia coli BL21 by SPR assay
[4] = target: T1, Heat shock protein HSP 90-beta; experiment: Binding affinity to HSP90-beta (unknown origin) expressed in Escherichia coli BL21 by SPR assay
HepG2 = experiment: Cytotoxicity in human HepG2 cells assessed as reduction in cell viability incubated for 48 hrs by MTT assay; format: cell-based; conditions: HepG2, 48 h; in short: as §1
HeLa = experiment: Cytotoxicity in human HeLa cells assessed as reduction in cell viability incubated for 48 hrs by MTT assay; format: cell-based; in short: as §1

`COc1cc(-c2cn(Cc3ccc(C(C)(C)C)cc3)nn2)cc(OC)c1OC` gave an IC50 [1] of 2.7 µM, an IC50 (CNE-2) of 1.8 µM and an IC50 [2] of 2.7 µM.
For `CCSc1ccc(N)s1`, the Activity [3] was “Active”.
For `O=C(O)c1csc(-c2ccc(Cl)cc2)n1`, the Activity [3] was “Active”.
`CC(C)(C)c1ccc(Cn2cc(-c3ccc(O)cc3)nn2)cc1` showed an IC50 [1] of 1.8 µM, an IC50 (CNE-2) of 5.6 µM and an IC50 [2] of 1.3 µM.
`CC(C)(C)c1ccc(Cn2cc(-c3ccc(O)cc3)nn2)c(O)c1` was tested, and the IC50 [1] was over 40 µM, the IC50 (CNE-2) was over 20 µM and the IC50 [2] was over 40 µM.
In the case of `CC(=O)c1ccc(-n2ccnc2)cc1`, the Activity [3] is reported as “Active”.
Molecule `COc1ccc(-c2cn(Cc3ccc(C(C)(C)C)cc3)nn2)c([N+](=O)[O-])c1` has an IC50 [1] of 5 µM, an IC50 (CNE-2) of 1.6 µM and an IC50 [2] of 5 µM.
`CC(C)(C)c1ccc(Cn2cc(-c3ccc(O)cc3N)nn2)cc1` gave an IC50 [1] of 14.6 µM, an IC50 (CNE-2) of 1.6 µM and an IC50 [2] of 13.7 µM.
`COc1ccc(-c2cn(Cc3cc(C(F)(F)F)cc(C(F)(F)F)c3)nn2)cc1` gave a Kd [4] of 7 µM, an IC50 (HepG2) of 18.1 µM and an IC50 [1] of 9.8 µM. The IC50 (CNE-2) was 14.1 µM, the IC50 (HeLa) was 22.4 µM and the IC50 [2] was 6.2 µM. For the same molecule, the Kd [3] was 3.1 µM.
`CC(C)(C)c1csc(N)n1` was tested, and the Activity [3] was “Active”.
In the case of `Nc1cccs1`, the Activity [3] is reported as “Active”.
Work on `CC(C)(C)c1ccc(Cn2cc(-c3ccc(O)cc3[N+](=O)[O-])nn2)cc1` yielded an IC50 [1] of 1.7 µM, an IC50 (CNE-2) of 1.6 µM and an IC50 [2] of 1.7 µM.
Molecule `COc1ccc(-c2cn(Cc3ccc(C(C)(C)C)cc3)nn2)c(N)c1` has an IC50 [1] of over 40 µM, an IC50 (CNE-2) of over 20 µM and an IC50 [2] of over 40 µM.
For `C=CCNC1=C2C[C@@H](C)C[C@H](OC)[C@H](O)[C@@H](C)/C=C(\C)[C@H](OC(N)=O)[C@@H](OC)/C=C\C=C(/C)C(=O)NC(=CC1=O)C2=O` [TANESPIMYCIN], the IC50 (HepG2) was 8 µM, the IC50 (CNE-2) was 3.03 µM and the IC50 (HeLa) was 19.4 µM.
`COc1ccc(-c2cn(Cc3ccc(C(C)(C)C)cc3)nn2)cc1` gave a Kd [4] of 4.8 µM, an IC50 (HepG2) of over 50 µM and an IC50 [1] of 5.6 µM. The IC50 (CNE-2) was 4 µM, the IC50 (HeLa) was over 50 µM and the IC50 [2] was 5.6 µM. For the same molecule, the Kd [3] was 4.8 µM.
`Cc1noc(N)c1C` was tested, and the Activity [3] was “Active”.
For `Nc1cc(-c2ccccc2)n[nH]1`, the Activity [3] was “Active”.
